# Compounds with a hit are over-represented: about 3% of the library has one in this group of screens.
# Apaf-1 inh = human Apaf-1 inhibition; O14727; reconstituted apoptosome caspase-3 activity, DEVD-Rh110 fluorescence; hit rate 0.71% among 330,000; inhibition, % at 20 µM; active = inhibition of at least 40% at 20 µM;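 also: plate controls were DMSO wells for no effect and DEVD-CHO caspase inhibitor wells for full effect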
#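 Medium: Hepes buffer, pH 7.5 / System: biochemical Apaf-1 apoptosome reconstitution / Measured by: Rh110 fluorescence, excitation 480 nm, emission 540 nm / Times: compound with Apaf-1, dATP, procaspase-3 30 min, then 50 min reaction, room temperature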
# beta cell repl = inducers of beta-cell replication in MIN6 cells. MIN6 cells proliferation, ATPlite luminescence, 48 h; cells starved in 0.2% serum; 100% = growth in 10% serum. AID 2380. proliferation, % at 10 µM. hit rate 0.29% among 330,000;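 active = compounds whose signal lies at least 3.5 SD above the mean of all wells on their plate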;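 also: 0% = DMSO-treated cells in low-serum medium and 100% = 10% serum control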
# hiPSC survival = increases survival of single human iPS cells. AID 602274. hiPSC single-cell survival, ATPlite luminescence; 100% = ROCK inhibitor wells, 0% = DMSO. survival enhancement, % at 20 µM. hit rate 0.044% among 360,000; in the data active = survival enhancement above about 18%;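 also: cells exposed to compounds for 16 hours before the ATP read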
# MPTP inh = blocks calcium-induced mitochondrial swelling | isolated mouse mitochondria, Ca2+ swelling absorbance, 30 min | AID 602449 | hit rate 1.4% among 360,000 | inhibition, % at 10 µM;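 active = inhibition of 50% or more, scaled per plate between neutral and stimulator controls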;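 also: 0% = DMSO wells given calcium and 100% = 1 mM EGTA wells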
# UBC13 polyUb = blocks human UBC13 polyubiquitin chain formation; TR-FRET; inhibition, % at 20 µM; hit rate 0.47% among 330,000; AID 485273; in the data active = inhibition above about 45%, passing the limit was not always enough; inconclusive = no clear call, values can overlap the other calls
# Target sequence (P61088 whole entry, looked up): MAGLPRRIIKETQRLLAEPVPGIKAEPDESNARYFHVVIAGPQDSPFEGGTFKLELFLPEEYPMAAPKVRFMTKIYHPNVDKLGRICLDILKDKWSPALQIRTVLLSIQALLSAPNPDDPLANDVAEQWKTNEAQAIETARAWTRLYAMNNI
# Granule exo inh = lytic granule exocytosis inhibition; TALL-104 LAMP-1 surface exposure, flow cytometry; cells stimulated with thapsigargin and PMA; inhibition, % at 10 µM; hit rate 0.66% among 360,000;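 active = inhibition above about 55%, limit read from the data; inconclusive = no clear call, values can overlap the other calls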
# MPTP counter = Rhodamine 123 counter-screen of mitochondrial pore hits; hit rate 78% among 5,000; isolated mitochondria, membrane potential, Rhodamine 123 fluorescence; inhibition, % at 10 µM; shares compounds with MPTP inh; in the data active = inhibition above about 22%;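 also: 0% = DMSO vehicle and 100% = positive control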
# MPTP swell DR = MPTP inhibition, dose response swelling confirmation. shares compounds with MPTP inh. isolated mitochondria swelling, absorbance. IC50, µM. hit rate 58% among 780. AID 651561; in the data active = IC50 below about 20 µM
# MPTP counter DR = MPTP inhibitor counter-screen activity, dose response | shares compounds with MPTP inh | isolated mitochondria counterscreen, fluorescence read-out | IC50, µM | hit rate 49% among 780; in the data active = IC50 below about 80 µM
# An asterisk follows results filed as active; u = inconclusive; x = no result given.
SMILES,Apaf-1 inh,beta cell repl,hiPSC survival,MPTP inh,UBC13 polyUb,Granule exo inh,MPTP counter,others
CC(C)CN(C(=O)CSc1nc(N)cc(N)n1)C1CCS(=O)(=O)C1 (stereo not drawn),8.0,-1.4,-0.3,-0.9,-11.5,2.8,x,
CN1/C(=C\C(=O)Nc2ccc(Cl)cc2)C(C)(C)c2ccccc21,9.2,-5.7,-1.1,78.6*,-14.7,4.6,70.0*,
CCNc1nc(Oc2ccc(=O)n(C)n2)nc(N2CCOCC2)n1,-3.0,-0.3,-1.7,1.1,-0.8,4.4,x,
O=C(NCc1csc(-c2cccs2)n1)Nc1ccc(C(F)(F)F)cc1,-12.7,-1.6,-0.5,66.1*,4.1,-2.4,76.6*,
COc1cccc(NC(=O)Nc2ccc3c(c2)N(C)C(=O)CS3)c1,12.2,2.1,0.3,88.1*,1.9,-1.4,78.3*,
CCNC(=S)Nc1ccc(Cl)c([N+](=O)[O-])c1,14.3,-1.8,-0.3,96.3*,-9.1,-1.3,90.0*,
CCOC(=O)C1=C(Cc2ccc(C)cc2)C(=O)c2ccccc2C1=O,14.9,-5.7,x,x,-33.1,x,x,
CCn1cnc2cc(NCc3ccc(OC)cc3)ccc21,-9.8,-3.0,-2.2,0.4,-7.2,-2.2,x,
Clc1ccc(N(CC2CO2)CC2CO2)cc1 (stereo not drawn),x,x,-2.9,-2.4,x,2.5,x,
COc1ccc(C(C(=O)NC(C)(C)C)n2c(-c3ccc(-c4ccccc4)cc3)nc3ccccc32)cc1 (stereo not drawn),x,x,x,0.7,x,6.5,x,
CN(Cc1ccccc1Cl)C(=O)CNC(=O)C12CC3CC(CC(C3)C1)C2,-3.5,-1.9,0.1,-0.3,6.5,1.8,x,
Cc1c(NC(=O)C(C)OC(=O)COc2ccccc2)c(=O)n(-c2ccccc2)n1C (stereo not drawn),6.2,0.8,-0.6,2.4,-2.9,1.5,x,
COCCCN1C(=O)C(CC(=O)NC(c2ccccc2)c2ccccc2)CC(C(=O)N2CCCCCC2)=C1C (stereo not drawn),x,x,-1.8,0.9,x,9.9,x,
Cc1ccc(S(=O)(=O)N2CCC(=O)N(CCOCc3ccc(C(F)(F)F)cc3)CC2)cc1,30.0,-7.8,0.4,77.5*,23.7,-0.6,99.0*,
O=C(CCCC(=O)c1ccccc1)Nc1ccc(O)cc1,-3.1,-1.8,0.2,-0.9,5.1,-8.0,x,
O=C1c2ccccc2C2=Nc3ccccc3SC(c3ccc(Cl)cc3)C12 (stereo not drawn),19.2,0.0,0.3,89.2*,-47.7,-6.1,55.5*,
CC(Nc1ncnc2sccc12)c1ccccc1 (stereo not drawn),9.2,-3.7,-0.1,84.2*,-4.1,22.2,80.2*,
O=C(CSc1nc2ccccc2c(=O)n1-c1ccccc1)N1CCc2ccccc2C1,8.5,0.0,-1.0,83.8*,-9.8,2.7,74.7*,
COc1ccc(Cl)c(N2CCN(CCCNC(=O)Nc3ccc(C)cc3)CC2)c1,9.9,-3.5,3.0,80.3*,20.8,35.4,-9.5,MPTP swell DR=9.41*;MPTP counter DR=36.5*
N#Cc1ccc(CN2CCN(C(=O)CNC(=O)Cc3ccccc3)CC2)cc1,9.7,-3.9,-0.1,-0.4,-6.5,2.2,x,
CCC(C)c1ccc(C(C)NC(=S)NCc2ccc(F)cc2)cc1 (stereo not drawn),20.0,-7.5,-0.4,60.2*,1.3,-1.7,93.9*,
CN1OC[C@@H]2CN(C(=O)C(C)(C)C)[C@H](c3cccc(Oc4ccccc4)c3)C[C@@H]21,x,x,-0.7,-0.2,x,-6.5,x,
Cc1ccc(-c2csc3nc(-c4ccncc4)[nH]c(=O)c23)cc1,-8.5,-4.6,-0.2,98.1*,3.1,-8.8,18.6,MPTP swell DR=3.04*;MPTP counter DR=<2.5*
O=C(NCC(=O)N1CCN(Cc2ccccc2)CC1)c1cc(Cl)cc([N+](=O)[O-])c1,1.6,-4.4,1.6,-1.6,1.3,2.6,x,
Cc1ccc(S(=O)(=O)N2CCCCC2CCNC(=O)C(=O)NC2CCCC2)cc1 (stereo not drawn),13.9,-4.2,-0.2,0.3,-3.4,-19.7,x,
CC1CC(C)CN(C(=O)CCNC(=O)Cn2ccc3ccccc3c2=O)C1 (stereo not drawn),-0.5,0.8,-0.4,0.9,1.7,-3.8,x,
CN1CCN(C2=Cc3cc(Cl)ccc3Sc3cc(F)ccc32)CC1,15.5,-3.7,-0.5,90.6*,24.0,3.4,-12.6,

# Screening data as filed in PubChem.
